According to ChEMBL document CHEMBL1123822, “Lysosomotropic agents. 7. Broad-spectrum antifungal activity of lysosomotropic detergents” (1987):
In brackets after ≈: the same amount, converted by molar mass.

Legend:
Format in all cases: functional
Saccharomyces cerevisiae [1] = assay: The compound was evaluated for mean zone diameter (inhibition) against yeast at the concentration of 500 ug/mL
How it was run: (§1)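 Disk diffusion: drug in methanol spotted on 6.2 mm paper disks (25 μL/disk), dried at room temperature, laid on seeded agar, rewet with 25 μL 10% aqueous Me₂SO; zones read after overnight incubation. Unbuffered acidic media (pH ca. 4.5–5.6). Panel of 21 yeasts and 21 filamentous fungi; zones of 0 mm excluded from means.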

Cryptococcus neoformans [2] = assay: The compound was tested for antifungal activity against Cryptococcus neoformans MY1051 using agar dilution assay
How it was run: (§2)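 Standardized agar dilution on Kimmig agar with 5% glycerol. Detergents solubilized in 10% Me2SO; desoxycholate-stabilized amphotericin B diluted and titrated in sterile distilled water. Twofold dilutions in sterile distilled water gave final agar concentrations of 128 to 0.06 μg/mL. Error limit ±1 dilution stage.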

Cryptococcus neoformans [3] = assay: The compound was tested for antifungal activity against Cryptococcus neoformans MY1146 using agar dilution assay; how it was run: as §2
Candida albicans [4] = assay: The compound was tested for antifungal activity against Candida albicans MY1055 using agar dilution assay
How it was run: (§3)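 Standardized agar dilution in Kimmig agar with 5% glycerol. Lysosomotropic detergents solubilized in 10% Me₂SO. Twofold serial dilutions in sterile distilled water gave final agar concentrations of 128 to 0.06 μg/mL. Stated error ±1 dilution stage.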

Fungi = assay: The compound was evaluated for mean zone diameter (inhibition) against yeast at the concentration of 1000 ug/mL; how it was run: as §1
Candida albicans [5] = assay: The compound was tested for antifungal activity against Candida albicans My1029 using agar dilution assay; how it was run: as §3
Candida albicans [6] = assay: The compound was tested for antifungal activity against Candida albicans MY1013 using agar dilution assay; how it was run: as §3
Nakaseomyces glabratus = assay: The compound was tested for antifungal activity against Torulopsis glabrata MY1059 using agar dilution assay; how it was run: as §2
Candida albicans [7] = assay: The compound was tested for antifungal activity against Candida stellatoidea MY1017 using agar dilution assay; how it was run: as §2
Saccharomyces cerevisiae [8] = assay: The compound was evaluated for mean zone diameter (inhibition) against yeast at the concentration of 125 ug/mL
How it was run: (§4)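 Filter-paper disk diffusion (6.2 mm disks) with drug in methanol at the stated level, 25 μL per disk. Disks were air-dried at room temperature, laid on seeded agar, rewet with 25 μL 10% aqueous Me₂SO and incubated overnight. Media were unbuffered, pH ca. 4.5–5.6. The panel was 21 yeasts and 21 filamentous fungi. Zones of 0 mm were excluded from means.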

Candida albicans [9] = assay: The compound was tested for antifungal activity against Candida albicans MY0992 using agar dilution assay; how it was run: as §3
Kluyveromyces marxianus = assay: The compound was tested for antifungal activity against Candida pseudotropicalis MY1040 using agar dilution assay; how it was run: as §3
Saccharomyces cerevisiae [10] = assay: The compound was evaluated for mean zone diameter (inhibition) against yeast at the concentration of 250 ug/mL; how it was run: as §4
Candida tropicalis [11] = assay: The compound was tested for antifungal activity against Candida tropicalis MY1011 using agar dilution assay; how it was run: as §2
Aspergillus fumigatus = assay: The compound was tested for antifungal activity against Aspergillus fumigatus MF4839 using agar dilution assay; how it was run: as §3
Diutina rugosa = assay: The compound was tested for antifungal activity against Candida rugosa MY1022 using agar dilution assay; how it was run: as §3
Saccharomyces cerevisiae [12] = assay: The compound was tested for antifungal activity against Saccharomyces cerevisiae MY1027 using agar dilution assay; how it was run: as §2
[13] = test system: Meyerozyma guilliermondii; assay: The compound was tested for antifungal activity against Candida guilliermondii MY1019 using agar dilution assay; how it was run: as §3
Aspergillus flavus = assay: The compound was tested for antifungal activity against Aspergillus flavus MF0383 using agar dilution assay; how it was run: as §3
Candida albicans [14] = assay: The compound was tested for antifungal activity against Candida albicans MY1058 using agar dilution assay; how it was run: as §3
Candida parapsilosis [15] = assay: The compound was tested for antifungal activity against Candida parapsilosis MY1010 using agar dilution assay; settings: Lodderomyces parapsilosis; how it was run: as §3
Candida tropicalis [16] = assay: The compound was tested for antifungal activity against Candida tropicalis MY1012 using agar dilution assay; how it was run: as §2
Candida parapsilosis [17] = assay: The compound was tested for antifungal activity against Candida parapsilosis MY1009 using agar dilution assay; settings: Lodderomyces parapsilosis; how it was run: as §3
Pichia kudriavzevii = assay: The compound was tested for antifungal activity against Candida krusei MY1020 using agar dilution assay; how it was run: as §3
Penicillium italicum = assay: The compound was tested for antifungal activity against Penicillium italicum MF2819 using agar dilution assay; how it was run: as §2

## CC(=O)N1CCN(c2ccc(OCC3COC(Cn4ccnc4)(c4ccc(Cl)cc4Cl)O3)cc2)CC1 (stereo not given) [KETOCONAZOLE]
Saccharomyces cerevisiae [1]
  Inhibition zone: 24.8 mm
Cryptococcus neoformans [2]
  MIC: 0.25 µg/mL (≈ 0.47 µM)
Cryptococcus neoformans [3]
  MIC: 0.5 µg/mL (≈ 0.941 µM)
Candida albicans [4]
  MIC: 0.5 µg/mL (≈ 0.941 µM)
Fungi
  Inhibition zone: 27.2 mm
Candida albicans [5]
  MIC: 0.5 µg/mL (≈ 0.941 µM)
Candida albicans [6]
  MIC: 0.5 µg/mL (≈ 0.941 µM)
Nakaseomyces glabratus
  MIC: 1 µg/mL (≈ 1.88 µM)
Candida albicans [7]
  MIC: 0.5 µg/mL (≈ 0.941 µM)
Saccharomyces cerevisiae [8]
  Inhibition zone: 20.6 mm
Candida albicans [9]
  MIC: 1 µg/mL (≈ 1.88 µM)
Kluyveromyces marxianus
  MIC: 1 µg/mL (≈ 1.88 µM)
Saccharomyces cerevisiae [10]
  Inhibition zone: 23.3 mm
Candida tropicalis [11]
  MIC: 1 µg/mL (≈ 1.88 µM)
Aspergillus fumigatus
  MIC: 1 µg/mL (≈ 1.88 µM)
Diutina rugosa
  MIC: 0.5 µg/mL (≈ 0.941 µM)
Saccharomyces cerevisiae [12]
  MIC: 0.5 µg/mL (≈ 0.941 µM)
[13]
  MIC: 0.5 µg/mL (≈ 0.941 µM)
Aspergillus flavus
  MIC: 1 µg/mL (≈ 1.88 µM)
Candida albicans [14]
  MIC: 0.5 µg/mL (≈ 0.941 µM)
Candida parapsilosis [15]
  MIC: 2 µg/mL (≈ 3.76 µM)
Candida tropicalis [16]
  MIC: > 128 µg/mL
Candida parapsilosis [17]
  MIC: 4 µg/mL (≈ 7.53 µM)
Pichia kudriavzevii
  MIC: 1 µg/mL (≈ 1.88 µM)
Penicillium italicum
  MIC: 1 µg/mL (≈ 1.88 µM)
